Data set [1] in a line: folding enthalpy; higher = less favourable; fluorescence melt of hairpins on a sequencing array, two-state fit. The settings on record: sodium 0.088 M. The essentials: (§1)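 On a sequenced MiSeq flow cell, library hairpins with annealed Cy3 and quencher oligos were imaged for Cy3 fluorescence in 2.5 °C steps up to 60 °C, in 50 mM Na-HEPES pH 8.0, 25 mM NaCl. Normalisation used pre-quench Cy3 and control constructs. Bootstrapped two-state fits gave melting temperature and folding enthalpy, combined by inverse variance across four replicates and with fitted temperatures raised by 9.35 °C to match UV melts.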

The nature of data set [2]: melting temperature; fluorescence melt of hairpins on a sequencing array, two-state fit, raised by 9.35 °C to match UV melts. As to conditions: sodium 0.088 M. The essentials:
as §1

On to GATCACCCATGTGATC ((((((....)))))), for which the folding enthalpy in data set [1] was -33.8 kcal/mol. For the same sequence, the Tm in data set [2] was found to be 55.7 °C.
On the same counts, the results for GATCACCCCAGTGATC ((((((....)))))) are -44.7 kcal/mol and 60 °C.
Regarding GATCACCGAAAGGTTATC (((.(((....))).))), the folding enthalpy in data set [1] is -27.7 kcal/mol. In data set [2], the Tm came out at 40.4 °C.
GATCACCGGAGTGATC ((((((....)))))): the folding enthalpy in data set [1] was -41.2 kcal/mol. Further, the Tm in data set [2] worked out at 57.7 °C.
Consider GATCACCGTAGTGATC ((((((....)))))), for which the folding enthalpy in data set [1] was -51.1 kcal/mol. Also, the Tm in data set [2] is 57 °C.
Turning to GATCACCTGAGTGATC ((((((....)))))), in data set [1], the folding enthalpy was -35.8 kcal/mol. The Tm in data set [2] stood at 57 °C.
For GATCACCTGGTGATC ((((((...)))))) the same measures were -33.1 kcal/mol and 58.1 °C.
As for GATCACCTTAGTGATC ((((((....)))))), the folding enthalpy in data set [1] is -39.1 kcal/mol. Also, the Tm in data set [2] was determined as 59.3 °C.
As for GATCACGAAAGTGCTATC ((((((....)))..))), in data set [1], the folding enthalpy is -12.1 kcal/mol. For the same sequence, in data set [2], the Tm came out at 26.1 °C.
On to GATCACGAACGTGATC ((((((....)))))), for which, in data set [1], the folding enthalpy is -42.4 kcal/mol. For the same sequence, the Tm in data set [2] amounted to 67.3 °C.
As for GATCACGACCGTGATC ((((((....)))))), in data set [1], the folding enthalpy is -46.1 kcal/mol. Also, in data set [2], the Tm is 63.6 °C.
Take GATCACGCAGGTGATC ((((((....)))))): the folding enthalpy in data set [1] was -39.6 kcal/mol. Moreover, the Tm in data set [2] came out at 64.2 °C.
For the sequence GATCACGCCGGTGATC ((((((....)))))), the folding enthalpy in data set [1] is -38.7 kcal/mol. The Tm in data set [2] turned out to be 60.7 °C.
GATCACGGCCGTGATC ((((((....)))))): the folding enthalpy in data set [1] was -49.1 kcal/mol. For the same sequence, the Tm in data set [2] amounted to 66.3 °C.
Consider GATCACGTCGGTGATC ((((((....)))))), for which the folding enthalpy in data set [1] is -36.5 kcal/mol. Also, the Tm in data set [2] is 59.7 °C.
GATCACGTGCGTGATC ((((((....)))))): the folding enthalpy in data set [1] is -45.1 kcal/mol. Moreover, in data set [2], the Tm was 59.7 °C.
On the same counts, the results for GATCACTACTGTGATC ((((((....)))))) are -42 kcal/mol and 56.5 °C.
On to GATCACTAGCGTGATC ((((((....)))))), for which the folding enthalpy in data set [1] was -41.8 kcal/mol. Besides, in data set [2], the Tm came to 55.1 °C.
With GATCACTATAGTGATC ((((((....)))))), the folding enthalpy in data set [1] is -38.1 kcal/mol. The Tm in data set [2] turned out to be 58.8 °C.
Regarding GATCACTCAGTGATC ((((((...)))))), the folding enthalpy in data set [1] is -35.5 kcal/mol. In data set [2], the Tm was 58.3 °C.
On to GATCACTCTGTGATC ((((((...)))))), for which the folding enthalpy in data set [1] was -35.8 kcal/mol. For the same sequence, the Tm in data set [2] stood at 61.6 °C.
In the case of GATCACTGAAGTGATC ((((((....)))))), the folding enthalpy in data set [1] is -36.4 kcal/mol. For the same sequence, the Tm in data set [2] worked out at 56.8 °C.
As to GATCACTGCGTGATC ((((((...)))))), in data set [1], the folding enthalpy is -26.3 kcal/mol. The Tm in data set [2] was found to be 61 °C.
Regarding GATCACTTAGTGATC ((((((...)))))), the folding enthalpy in data set [1] was -37 kcal/mol. In addition, the Tm in data set [2] is 58.6 °C.
On the same counts, the results for GATCACTTCAGTGATC ((((((....)))))) are -46.6 kcal/mol and 63.9 °C.
For GATCACTTGCGTGATC ((((((....)))))), in data set [1], the folding enthalpy is -40.7 kcal/mol. Moreover, in data set [2], the Tm was 55.9 °C.
For GATCAGAATCCTGATC ((((((....)))))), the folding enthalpy in data set [1] was -31 kcal/mol. Also, the Tm in data set [2] was determined as 46.9 °C.
Take GATCAGACGTCTGATC ((((((....)))))): in data set [1], the folding enthalpy was -60.5 kcal/mol. For the same sequence, the Tm in data set [2] was determined as 55 °C.
For GATCAGACTCTGATC ((((((...)))))) the same measures were -35 kcal/mol and 47.1 °C.
For the sequence GATCAGAGTCTGATC ((((((...)))))), the folding enthalpy in data set [1] was -39.1 kcal/mol. In addition, in data set [2], the Tm was 47.4 °C.
Consider GATCAGATAACTGATC ((((((....)))))), for which the folding enthalpy in data set [1] is -34.5 kcal/mol. Moreover, the Tm in data set [2] stood at 46.8 °C.
For GATCAGATCACTGATC ((((((....)))))) the same measures were -28.6 kcal/mol and 49.9 °C.
On to GATCAGATCTCTGATC ((((((....)))))), for which the folding enthalpy in data set [1] is -40 kcal/mol. Moreover, the Tm in data set [2] was found to be 50.7 °C.
Consider GATCAGATTCCTGATC ((((((....)))))), for which the folding enthalpy in data set [1] was -39 kcal/mol. Moreover, in data set [2], the Tm was determined as 48.5 °C.
As to GATCAGATTCTGATC ((((((...)))))), in data set [1], the folding enthalpy was -29.7 kcal/mol. The Tm in data set [2] worked out at 48.5 °C.
As to GATCAGCAGCTGATC ((((((...)))))), the folding enthalpy in data set [1] is -48.4 kcal/mol. Moreover, in data set [2], the Tm came to 48.8 °C.
For GATCAGCCAACTGATC ((((((....)))))), in data set [1], the folding enthalpy is -33.8 kcal/mol. For the same sequence, the Tm in data set [2] worked out at 49.6 °C.
Take GATCAGCCCTCTGATC ((((((....)))))): in data set [1], the folding enthalpy was -35.3 kcal/mol. In data set [2], the Tm worked out at 50.1 °C.
